Activity calls are given as the source filed them. No cut-off for these calls is given here.
Tests used:
Neutrophil collagenase = Neutrophil collagenase (Homo sapiens, UniProt P22894); assay: Inhibition of MMP8
In short: (§1)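 Human recombinant enzymes in Tris 50 mM pH 7.5, NaCl 150 mM, CaCl2 10 mM, Brij 35 0.05%, DMSO 1%. Final enzyme: MMP-1 2.0 nM, MMP-2 2.9, MMP-3 5, MMP-8 1.5, MMP-9 2.7, MMP-14 cd 1, MMP-16 cd 15, TACE 7.5 nM. Pro-MMP-1/-2/-8 activated with APMA 2 mM, pro-MMP-9 with APMA 1 mM, each 1 h at 37 °C. Pro-MMP-3 activated with trypsin 5 µg/mL for 30 min at 37 °C, then soybean trypsin inhibitor.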

[1] = target: 72 kDa type IV collagenase (Homo sapiens, UniProt P08253); assay: Inhibition of MMP2; in short: as §1
[2] = target: Matrix metalloproteinase-9 (Homo sapiens, UniProt P14780); assay: Inhibition of MMP9; in short: as §1
Interstitial collagenase [3] = target: T1, Interstitial collagenase (Homo sapiens, UniProt P03956); assay: Inhibition of MMP1; in short: as §1
T1 sequence (P03956 whole entry): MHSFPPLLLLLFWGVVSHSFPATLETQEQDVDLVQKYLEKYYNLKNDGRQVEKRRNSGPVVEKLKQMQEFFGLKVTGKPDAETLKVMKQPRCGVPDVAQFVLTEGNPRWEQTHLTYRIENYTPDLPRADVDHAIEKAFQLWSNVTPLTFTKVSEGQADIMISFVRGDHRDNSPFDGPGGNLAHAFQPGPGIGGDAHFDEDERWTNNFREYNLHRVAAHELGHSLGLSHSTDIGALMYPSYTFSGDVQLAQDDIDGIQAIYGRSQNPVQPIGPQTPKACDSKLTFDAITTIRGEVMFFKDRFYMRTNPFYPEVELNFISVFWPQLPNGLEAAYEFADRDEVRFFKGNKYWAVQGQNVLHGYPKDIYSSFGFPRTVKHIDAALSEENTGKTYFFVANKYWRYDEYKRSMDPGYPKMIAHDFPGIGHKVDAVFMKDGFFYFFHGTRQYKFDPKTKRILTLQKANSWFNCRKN

[4] = target: Matrix metalloproteinase-14 (Homo sapiens, UniProt P50281); assay: Inhibition of human recombinant MMP14; in short: as §1
Stromelysin-1 = Stromelysin-1 (Homo sapiens, UniProt P08254); assay: Inhibition of MMP3; in short: as §1
Collagenase 3 [5] = target: T2, Collagenase 3 (Homo sapiens, UniProt P45452); assay: Inhibition of MMP13
Collagenase 3 [6] = target: T2, Collagenase 3; assay: Inhibition of MMP13-mediated collagen degradation by SDS-PAGE
[7] = target: Matrix metalloproteinase-16 (Homo sapiens, UniProt P51512); assay: Inhibition of human recombinant MMP16; in short: as §1
[8] = target: Disintegrin and metalloproteinase domain-containing protein 17 (Homo sapiens, UniProt P78536); assay: Inhibition of TACE; in short: as §1
Sus scrofa [9] = organism: Sus scrofa; assay: Inhibition of MMP13-mediated collagen degradation in long term IL-1-alpha-stimulated pig articular cartilage explant culture assessed as hydroxyproline release
In short: (§2)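 Porcine metacarpophalangeal cartilage explants from 3–9-month pigs were rested 24 h with serum, then 3 days serum-free. They were stimulated with IL-1α 10 ng/mL plus inhibitor at 0.1, 1 or 10 µM in serum-free DMEM, with medium changed every 3–4 days. Hydroxyproline was measured in the medium after 6 N HCl hydrolysis, using chloramine T/DMBA and absorbance at 560 nm against a standard curve. Cumulative release was corrected for unstimulated background.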

Interstitial collagenase [10] = target: T1, Interstitial collagenase; assay: Inhibition of MMP1-mediated collagen degradation by SDS-PAGE
In short: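 Full-length MMP-1 (0.5 nM) preincubated with inhibitor (0–10 µM) for 2 h at 25 °C in Tris-HCl 50 mM pH 7.5, NaCl 150 mM, CaCl2 5 mM, Brij-35 0.05%, NaN3 0.02%. Guinea-pig skin acid-soluble collagen (final 1.35 mg/mL) added, 16 h at 25 °C, stopped with EDTA. Full-length and 3/4-fragment α2 chains quantified by densitometry after 7.5% SDS-PAGE with Coomassie stain; IC50 derived.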

Sus scrofa [11] = organism: Sus scrofa; assay: Inhibition of MMP13-mediated collagen degradation in long term IL-1-alpha-stimulated pig articular cartilage explant culture assessed as hydroxyproline release at 1 uM; in short: as §2
Sus scrofa [12] = organism: Sus scrofa; assay: Inhibition of MMP13-mediated collagen degradation in long term IL-1-alpha-stimulated pig articular cartilage explant culture assessed as hydroxyproline release at 10 uM; in short: as §2

Sequence of Matrix metalloproteinase-16 (P51512 whole entry, the tested form may be a part): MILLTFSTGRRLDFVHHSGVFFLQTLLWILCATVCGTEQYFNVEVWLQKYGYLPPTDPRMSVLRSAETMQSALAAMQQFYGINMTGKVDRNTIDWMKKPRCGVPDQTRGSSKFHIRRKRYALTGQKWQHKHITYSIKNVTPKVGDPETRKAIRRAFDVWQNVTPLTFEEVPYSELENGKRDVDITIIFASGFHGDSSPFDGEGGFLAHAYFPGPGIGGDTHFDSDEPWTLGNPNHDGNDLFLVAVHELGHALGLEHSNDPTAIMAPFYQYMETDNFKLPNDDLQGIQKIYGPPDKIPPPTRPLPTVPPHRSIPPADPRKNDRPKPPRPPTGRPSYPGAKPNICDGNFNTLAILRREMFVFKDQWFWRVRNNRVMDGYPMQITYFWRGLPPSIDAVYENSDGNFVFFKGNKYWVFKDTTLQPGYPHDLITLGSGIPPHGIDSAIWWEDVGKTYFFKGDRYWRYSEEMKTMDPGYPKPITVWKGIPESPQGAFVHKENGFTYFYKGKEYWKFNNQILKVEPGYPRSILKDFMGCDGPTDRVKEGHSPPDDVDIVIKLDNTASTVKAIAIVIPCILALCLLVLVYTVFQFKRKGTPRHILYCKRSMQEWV
Sequence of Disintegrin and metalloproteinase domain-containing protein 17 (P78536 whole entry, the tested form may be a part): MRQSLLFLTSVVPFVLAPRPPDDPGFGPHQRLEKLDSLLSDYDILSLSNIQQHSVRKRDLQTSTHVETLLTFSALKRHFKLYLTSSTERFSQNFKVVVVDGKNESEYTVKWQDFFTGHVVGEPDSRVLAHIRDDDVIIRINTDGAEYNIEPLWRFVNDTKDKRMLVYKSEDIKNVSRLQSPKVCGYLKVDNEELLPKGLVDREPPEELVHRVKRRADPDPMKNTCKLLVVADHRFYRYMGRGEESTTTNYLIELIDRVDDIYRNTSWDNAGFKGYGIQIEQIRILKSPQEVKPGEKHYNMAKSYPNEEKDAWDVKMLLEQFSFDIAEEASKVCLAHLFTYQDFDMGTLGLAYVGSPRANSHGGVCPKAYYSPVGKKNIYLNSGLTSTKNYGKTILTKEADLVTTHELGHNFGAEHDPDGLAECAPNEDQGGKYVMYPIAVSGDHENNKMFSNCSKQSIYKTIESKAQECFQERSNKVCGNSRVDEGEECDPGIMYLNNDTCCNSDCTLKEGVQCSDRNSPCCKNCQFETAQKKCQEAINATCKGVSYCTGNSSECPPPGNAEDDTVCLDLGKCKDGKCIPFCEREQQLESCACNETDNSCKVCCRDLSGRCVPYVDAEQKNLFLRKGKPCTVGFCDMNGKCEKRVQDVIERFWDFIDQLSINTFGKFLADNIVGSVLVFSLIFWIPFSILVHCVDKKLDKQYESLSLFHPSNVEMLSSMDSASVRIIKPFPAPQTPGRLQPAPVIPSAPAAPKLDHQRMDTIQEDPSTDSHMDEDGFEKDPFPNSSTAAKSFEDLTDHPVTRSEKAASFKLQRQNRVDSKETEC
Sequence of Matrix metalloproteinase-9 (P14780 whole entry): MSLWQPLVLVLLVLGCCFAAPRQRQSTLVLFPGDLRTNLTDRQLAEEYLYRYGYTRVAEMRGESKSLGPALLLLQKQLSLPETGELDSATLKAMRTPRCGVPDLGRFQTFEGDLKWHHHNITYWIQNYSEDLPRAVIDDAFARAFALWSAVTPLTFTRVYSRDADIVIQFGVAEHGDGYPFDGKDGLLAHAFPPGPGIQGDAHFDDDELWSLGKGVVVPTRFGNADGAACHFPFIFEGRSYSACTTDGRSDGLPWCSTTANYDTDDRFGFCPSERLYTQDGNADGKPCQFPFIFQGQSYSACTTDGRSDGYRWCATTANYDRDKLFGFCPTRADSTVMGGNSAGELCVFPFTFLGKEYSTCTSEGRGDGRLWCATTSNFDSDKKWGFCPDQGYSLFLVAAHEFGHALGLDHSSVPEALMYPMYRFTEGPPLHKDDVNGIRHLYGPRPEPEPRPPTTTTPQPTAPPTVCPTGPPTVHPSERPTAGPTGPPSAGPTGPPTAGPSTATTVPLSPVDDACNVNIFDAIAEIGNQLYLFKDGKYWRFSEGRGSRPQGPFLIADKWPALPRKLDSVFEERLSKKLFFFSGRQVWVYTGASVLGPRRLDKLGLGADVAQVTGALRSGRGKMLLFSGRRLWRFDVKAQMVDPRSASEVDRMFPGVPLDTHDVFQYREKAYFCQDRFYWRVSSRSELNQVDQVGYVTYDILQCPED
Sequence of Neutrophil collagenase (P22894 whole entry): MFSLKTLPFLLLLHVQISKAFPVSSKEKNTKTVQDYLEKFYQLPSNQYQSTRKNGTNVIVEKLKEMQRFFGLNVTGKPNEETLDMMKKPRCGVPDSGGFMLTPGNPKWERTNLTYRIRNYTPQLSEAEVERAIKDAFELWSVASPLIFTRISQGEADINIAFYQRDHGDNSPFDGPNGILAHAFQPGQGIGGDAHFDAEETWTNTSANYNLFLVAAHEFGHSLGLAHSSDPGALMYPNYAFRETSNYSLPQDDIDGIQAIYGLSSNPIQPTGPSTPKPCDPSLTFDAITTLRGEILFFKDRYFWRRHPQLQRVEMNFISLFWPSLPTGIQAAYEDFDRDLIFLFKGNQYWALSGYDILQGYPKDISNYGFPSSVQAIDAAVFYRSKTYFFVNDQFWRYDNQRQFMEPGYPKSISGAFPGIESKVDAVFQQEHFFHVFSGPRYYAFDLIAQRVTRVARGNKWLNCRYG
Sequence of 72 kDa type IV collagenase (P08253 whole entry): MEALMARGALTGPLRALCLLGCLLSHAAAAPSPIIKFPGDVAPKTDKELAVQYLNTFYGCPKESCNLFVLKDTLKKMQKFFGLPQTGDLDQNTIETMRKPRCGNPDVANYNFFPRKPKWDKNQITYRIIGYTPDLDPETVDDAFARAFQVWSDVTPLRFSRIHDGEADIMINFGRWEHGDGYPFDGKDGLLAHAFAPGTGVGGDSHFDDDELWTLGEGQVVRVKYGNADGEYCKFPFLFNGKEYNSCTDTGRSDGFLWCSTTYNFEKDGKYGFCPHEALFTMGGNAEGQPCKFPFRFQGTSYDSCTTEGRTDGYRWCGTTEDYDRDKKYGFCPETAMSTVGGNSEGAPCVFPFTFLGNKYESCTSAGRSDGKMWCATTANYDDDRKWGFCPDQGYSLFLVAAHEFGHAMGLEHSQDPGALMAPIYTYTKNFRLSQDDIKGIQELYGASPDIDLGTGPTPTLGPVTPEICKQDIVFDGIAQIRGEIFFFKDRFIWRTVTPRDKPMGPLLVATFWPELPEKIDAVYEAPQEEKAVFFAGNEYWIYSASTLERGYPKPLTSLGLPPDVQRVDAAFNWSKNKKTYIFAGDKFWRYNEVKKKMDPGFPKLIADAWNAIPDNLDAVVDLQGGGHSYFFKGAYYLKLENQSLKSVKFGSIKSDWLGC
Sequence of Stromelysin-1 (P08254 whole entry): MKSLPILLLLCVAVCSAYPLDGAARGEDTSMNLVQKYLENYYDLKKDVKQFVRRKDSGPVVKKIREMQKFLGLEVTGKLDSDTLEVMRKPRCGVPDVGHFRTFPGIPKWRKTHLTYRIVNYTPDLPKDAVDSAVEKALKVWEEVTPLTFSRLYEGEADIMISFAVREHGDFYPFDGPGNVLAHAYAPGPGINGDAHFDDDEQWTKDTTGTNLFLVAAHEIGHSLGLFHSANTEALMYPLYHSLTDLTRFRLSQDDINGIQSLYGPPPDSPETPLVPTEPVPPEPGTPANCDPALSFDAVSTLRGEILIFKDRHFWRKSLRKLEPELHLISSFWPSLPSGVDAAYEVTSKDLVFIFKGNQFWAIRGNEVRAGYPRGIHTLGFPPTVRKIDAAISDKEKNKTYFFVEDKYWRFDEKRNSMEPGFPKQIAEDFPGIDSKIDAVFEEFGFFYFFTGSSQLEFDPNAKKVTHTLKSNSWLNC

Compound | IC50 (Neutrophil collagenase) | IC50 [1] | IC50 [2] | IC50 (Interstitial collagenase [3]) | IC50 [4] | IC50 (Stromelysin-1) | IC50 (Collagenase 3 [5]) | Ki [1] | IC50 (Collagenase 3 [6]) | IC50 [7] | IC50 [8] | IC50 (Interstitial collagenase [10]) | Ki (Collagenase 3 [5]) | inhibition (Sus scrofa [12]) | inhibition (Sus scrofa [9]) | inhibition (Sus scrofa [11])
CC(C)ON([C@@H](C(=O)NO)C(C)C)S(=O)(=O)c1ccc(-c2ccc(OCc3ccc(Cl)cc3)cc2)cc1 | 63 nM | 9.6 nM | 69 nM | 48000 nM | 14000 nM | 180 nM | 3 nM | 54 nM | 1.4 nM | 5000 nM | > 100000 nM | 15000 nM | 29 nM | – | Dose-dependent effect | Active
COc1ccc(-c2ccc(S(=O)(=O)N(CC(=O)NO)OC(C)C)s2)cc1 | 110 nM | 17 nM | 250 nM | > 10000 nM | > 1000 nM | 1200 nM | 25 nM | – | – | – | – | – | – | – | – | –
CCCCOc1ccc(-c2ccc(S(=O)(=O)N(CC(=O)NO)OC(C)C)cc2)cc1 | 560 nM | 5.5 nM | 44 nM | 11000 nM | 5500 nM | 1600 nM | 15 nM | – | – | – | – | – | – | – | – | –
CCc1ccc(-c2ccc(S(=O)(=O)N(CC(=O)NO)OC(C)C)s2)cc1 | 140 nM | 56 nM | 680 nM | > 10000 nM | 2400 nM | 4300 nM | 91 nM | – | – | – | – | – | – | – | – | –
CC(C)ON(CC(=O)NO)S(=O)(=O)c1ccc(-c2ccc(OCc3ccc(Cl)cc3)cc2)cc1 | 1700 nM | 40 nM | 1100 nM | 13000 nM | 3400 nM | 1800 nM | 19 nM | 25 nM | – | 15000 nM | 35000 nM | – | 8.2 nM | – | – | –
CCCCc1ccc(C#Cc2ccc(S(=O)(=O)N(CC(=O)NO)OC(C)C)s2)cc1 | 7600 nM | 360 nM | 4400 nM | 13000 nM | 11000 nM | 4300 nM | 260 nM | – | – | – | – | – | – | – | – | –
CC(C)ON(CC(=O)NO)S(=O)(=O)c1ccc(-c2ccccc2)cc1 | 260 nM | – | – | 12000 nM | 2300 nM | 5900 nM | 45 nM | 13 nM | 25 nM | 900 nM | > 100000 nM | 2900 nM | 20 nM | Active | Dose-dependent effect | –
CC(C)ON(CC(=O)NO)S(=O)(=O)c1ccc(/C=C/c2ccc(-c3ccccc3)cc2)cc1 | 3600 nM | 74 nM | 2300 nM | 5600 nM | 2800 nM | 710 nM | 41 nM | – | – | – | – | – | – | – | – | –
CC(C)ON(CC(=O)NO)S(=O)(=O)c1ccc(-c2ccc(F)cc2)s1 | 440 nM | 310 nM | 3200 nM | 20000 nM | 6500 nM | 9100 nM | 600 nM | – | – | – | – | – | – | – | – | –

Second part, led by results:

IC50 (Neutrophil collagenase) | IC50 [1] | IC50 [2] | IC50 (Interstitial collagenase [3]) | IC50 [4] | IC50 (Stromelysin-1) | IC50 (Collagenase 3 [5]) | Ki [1] | IC50 (Collagenase 3 [6]) | IC50 [7] | IC50 [8] | IC50 (Interstitial collagenase [10]) | Ki (Collagenase 3 [5]) | inhibition (Sus scrofa [12]) | Compound | inhibition (Sus scrofa [9]) | inhibition (Sus scrofa [11])
66 nM | 26 nM | 110 nM | 59000 nM | 590 nM | 1200 nM | 63 nM | – | – | – | – | – | – | – | CC(C)ON(CC(=O)NO)S(=O)(=O)c1ccc(Oc2ccccc2)cc1 | – | –
7 nM | 2 nM | 34 nM | 610 nM | 70 nM | 320 nM | 2.8 nM | – | 2.4 nM | – | – | 970 nM | – | – | O=C(CNS(=O)(=O)c1ccc(-c2ccccc2)cc1)NO | – | –
65 nM | 4.2 nM | 160 nM | 13000 nM | 1000 nM | 1800 nM | 10 nM | 3.8 nM | – | – | – | – | 5.8 nM | – | COc1ccc(-c2ccc(S(=O)(=O)N(CC(=O)NO)OC(C)C)cc2)cc1 | – | –
37 nM | 1.5 nM | 77 nM | 3300 nM | 320 nM | 1300 nM | 7.2 nM | – | – | – | – | – | – | – | CSc1ccc(-c2ccc(S(=O)(=O)N(CC(=O)NO)OC(C)C)cc2)cc1 | – | –
48 nM | 12 nM | 34 nM | 4800 nM | 530 nM | 920 nM | 39 nM | – | 9.4 nM | – | – | 4100 nM | – | – | CC(C)CN(CC(=O)NO)S(=O)(=O)c1ccc(-c2ccccc2)cc1 | – | –
